ChEMBL document CHEMBL4339223, “Polycyclic Maleimide-based Scaffold as New Privileged Structure for Navigating the Cannabinoid System Opportunities” (ACS Med Chem Lett, 2019)
The source made the active and inactive calls. The rule behind the calls is not given here.

How the values were obtained:
Cannabinoid receptor 1 [1] = target: T1, Cannabinoid receptor 1 (Homo sapiens, UniProt P21554); assay: Displacement of [3H]-CP55940 from human recombinant cannabinoid CB1 receptor expressed in HEK293 cell membranes incubated for 90 mins
Outline: (§1)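 Competition binding against [3H]-CP55940 on human recombinant CB1 or CB2 receptor, with increasing concentrations of test compound. IC50 was obtained by nonlinear regression of the inhibition of radioligand binding. Ki was calculated with the Cheng–Prusoff equation, and only where IC50 was below 10 μM.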

Cannabinoid receptor 1 [2] = target: T1, Cannabinoid receptor 1; assay: Displacement of [3H]-CP55940 from human recombinant cannabinoid CB1 receptor expressed in HEK293 cell membranes incubated for 90 mins by Cheng-Prusoff equation analysis; outline: as §1
Cannabinoid receptor 2 [3] = target: T2, Cannabinoid receptor 2 (Homo sapiens, UniProt P34972); assay: Displacement of [3H]-CP55940 from human recombinant cannabinoid CB2 receptor expressed in HEK293 cell membranes incubated for 90 mins; outline: as §1
Cannabinoid receptor 2 [4] = target: T2, Cannabinoid receptor 2; assay: Displacement of [3H]-CP55940 from human recombinant cannabinoid CB2 receptor expressed in HEK293 cell membranes incubated for 90 mins by Cheng-Prusoff equation analysis; outline: as §1
Cannabinoid receptor 2 [5] = target: T2, Cannabinoid receptor 2; assay: Activity at human recombinant cannabinoid CB2 receptor expressed in CHOK1 cells assessed as induction of cAMP content back to basal condition up to 25 uM pre-incubated for 15 mins before NKH-477 stimulation for 30 mins by chemiluminescent detection based cAMP Hunter assay; type: functional, cell-based
Cannabinoid receptor 2 [6] = target: T2, Cannabinoid receptor 2; assay: (§2) Noncompetitive antagonist activity at human recombinant cannabinoid CB2 receptor expressed in CHOK1 cells assessed as inhibition of NKH-477-induced cAMP accumulation pre-incubated for 15 mins before NKH-477 stimulation for 30 mins by chemiluminescent detection based cAMP Hunter assay; type: functional, cell-based
Cannabinoid receptor 2 [7] = target: T2, Cannabinoid receptor 2; assay: as §2, with “accumulation by measuring parallel shifts of NKH-477 concentration-response curves” for “accumulation”, “assay based Schild plot analysis” for “assay”; type: functional, cell-based
Outline: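 Functional cAMP assay under NKH-477 (water-soluble forskolin analog) stimulation. JWH-133 concentration–response curves were run alone and with several concentrations of the antagonist. The concentration ratio was taken as EC50 of JWH-133 with antagonist divided by the concentration giving the same response without it. log(CR–1) was plotted against log antagonist concentration, and the Schild slope came from linear regression.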

[8] = Inhibition of calcium channel in human SH-SY5Y cells assessed as blockade of 70 mM potassium-evoked depolarization-induced Ca2+ entry; type: cell-based
[9] = target: Glycogen synthase kinase-3 beta (Homo sapiens, UniProt P49841); assay: inhibition of GSK3beta (unknown origin) by LANCE Ultra TR-FRET assay
Chain of Glycogen synthase kinase-3 beta (P49841 whole entry): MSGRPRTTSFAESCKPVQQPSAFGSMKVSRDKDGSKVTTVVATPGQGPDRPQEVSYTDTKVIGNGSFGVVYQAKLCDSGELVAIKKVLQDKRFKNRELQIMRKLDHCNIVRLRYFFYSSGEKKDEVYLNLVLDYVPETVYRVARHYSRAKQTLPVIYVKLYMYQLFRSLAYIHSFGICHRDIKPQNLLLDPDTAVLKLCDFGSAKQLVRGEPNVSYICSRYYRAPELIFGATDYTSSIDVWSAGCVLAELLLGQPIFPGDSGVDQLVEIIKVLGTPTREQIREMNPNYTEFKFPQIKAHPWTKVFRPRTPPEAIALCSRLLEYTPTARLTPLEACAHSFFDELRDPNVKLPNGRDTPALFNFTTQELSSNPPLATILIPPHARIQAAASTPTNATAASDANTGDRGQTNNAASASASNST

T2 sequence (P34972 whole entry): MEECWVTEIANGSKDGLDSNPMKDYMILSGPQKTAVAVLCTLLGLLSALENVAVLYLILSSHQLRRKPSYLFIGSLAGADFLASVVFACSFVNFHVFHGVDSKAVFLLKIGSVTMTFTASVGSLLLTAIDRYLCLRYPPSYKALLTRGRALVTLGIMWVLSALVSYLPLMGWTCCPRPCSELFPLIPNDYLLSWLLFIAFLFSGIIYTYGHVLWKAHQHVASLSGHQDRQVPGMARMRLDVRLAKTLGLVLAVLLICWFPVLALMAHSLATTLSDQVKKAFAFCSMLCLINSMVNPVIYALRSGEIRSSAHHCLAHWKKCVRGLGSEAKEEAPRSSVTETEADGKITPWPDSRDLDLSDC
T1 sequence (P21554 whole entry): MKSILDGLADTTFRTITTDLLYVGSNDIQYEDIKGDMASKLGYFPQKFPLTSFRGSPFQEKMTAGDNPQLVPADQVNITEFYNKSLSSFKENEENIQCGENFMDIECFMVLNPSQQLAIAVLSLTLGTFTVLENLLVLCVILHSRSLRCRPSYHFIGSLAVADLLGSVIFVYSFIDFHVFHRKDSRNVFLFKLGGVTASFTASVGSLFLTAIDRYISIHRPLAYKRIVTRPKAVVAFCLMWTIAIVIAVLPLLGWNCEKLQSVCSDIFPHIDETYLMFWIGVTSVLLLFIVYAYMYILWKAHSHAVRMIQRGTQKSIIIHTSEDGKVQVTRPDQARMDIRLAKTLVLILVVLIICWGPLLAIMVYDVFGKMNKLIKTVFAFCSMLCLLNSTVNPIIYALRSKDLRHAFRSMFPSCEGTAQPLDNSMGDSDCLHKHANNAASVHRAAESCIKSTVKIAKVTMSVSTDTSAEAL

SMILES	IC50 (Cannabinoid receptor 1 [1]) [µM]	Ki (Cannabinoid receptor 1 [2]) [µM]	IC50 (Cannabinoid receptor 2 [3]) [µM]	Ki (Cannabinoid receptor 2 [4]) [µM]	Activity (Cannabinoid receptor 2 [5])	Activity (Cannabinoid receptor 2 [6])	Activity (Cannabinoid receptor 2 [7])	inhibition (INH) [8]	inhibition (INH) [9]
CCCCCCCOCC12c3ccccc3C(c3ccccc31)C1C(=O)N(CCCCCCC)C(=O)C12 (configuration not stated)	> 10	> 10	> 10	> 10					
CCCCCCN1C(=O)C2C3c4ccccc4C(c4ccccc43)C2C1=O (configuration not stated)	> 10	> 10	8.14	2.06	inactive				
CCCCCCCCN1C(=O)C2C3c4ccccc4C(c4ccccc43)C2C1=O (configuration not stated)	> 10	> 10	8.74	2.22					
CCCCCCN1C(=O)C2C3c4ccccc4C(C)(c4ccccc43)C2C1=O (configuration not stated)	> 10	> 10	3.93	1.01					
CCCCCCCN1C(=O)C2C3c4ccccc4C(Cl)(c4ccccc43)C2C1=O (configuration not stated)	> 10	> 10	9.88	2.51					
CCCCCCCN1C(=O)C2C3c4ccccc4C(Br)(c4ccccc43)C2C1=O (configuration not stated)	> 10	> 10	> 10	> 10					
CCCCCCCNCC12c3ccccc3C(c3ccccc31)C1C(=O)N(CCCCCCC)C(=O)C12 (configuration not stated)	> 10	> 10	> 10	> 10					
CCCCCCCOCC12c3ccccc3C(c3ccccc31)C1C(=O)NC(=O)C12 (configuration not stated)	> 10	> 10	0.9	0.23		Active	Active	Not Active	Not Active
CCCCCCCN1C(=O)C2C3c4ccccc4C(c4ccccc43)C2C1=O (configuration not stated)	9.35	3.77	7.94	2.01					
CCCCCCCNCC12c3ccccc3C(c3ccccc31)C1C(=O)NC(=O)C12 (configuration not stated)	> 10	> 10	3.93	1.01					
O=C1NC(=O)C2C3c4ccccc4C(c4ccccc43)C12 (configuration not stated)	> 10	> 10	> 10	> 10					
CCCCCCCN1C(=O)C2C3c4ccccc4C(C)(c4ccccc43)C2C1=O (configuration not stated)	> 10	> 10	3.86	0.98					
CCCCCCCN1C(=O)C2C3c4ccccc4C(c4cc(Cl)ccc43)C2C1=O (configuration not stated)	> 10	> 10	6.85	1.74					
